Consider two compounds from ChEMBL document CHEMBL5385869, “Novel 4-aminoquinolines: Synthesis, inhibition of the Mycobacterium tuberculosis enoyl-acyl carrier protein reductase, antitubercular activity, SAR, and preclinical evaluation” (Eur J Med Chem, 2023).

Each structure is given as a SMILES string. In brackets after ≈: the same amount, converted by molar mass. Several values for one entry are separate records, joined by “and”; a condition that tells them apart may be missing. Identical values can stand only once. Activity calls are given as the source filed them. The calls are words filed in the database; no cut-off is given here.

For data set [1], the system named is Mycobacterium tuberculosis. The data set can be described thus: Antibacterial activity against pan-sensitive Mycobacterium tuberculosis H37Rv ATCC 27294 measured after 7 days by resazurin dye based assay. Format: functional. As to conditions: H37Rv ATCC 27294, 168 h, time 7 day. The gist of the method: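 Resazurin reduction microplate assay (REMA) in Middlebrook 7H9 broth with 10% ADC and 5% DMSO. Compounds come from 2 mg/mL DMSO stocks and are 2-fold serially diluted, top concentration 0.08–40 μg/mL depending on solubility. MIC is the lowest concentration preventing the blue-to-pink colour change. Three independent experiments; the reported value is the modal or the highest value.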

Data set [2] deals with T1, Enoyl-[acyl-carrier-protein] reductase [NADH] (Mycobacterium tuberculosis) (UniProt P9WGR1).
T1 sequence (whole entry): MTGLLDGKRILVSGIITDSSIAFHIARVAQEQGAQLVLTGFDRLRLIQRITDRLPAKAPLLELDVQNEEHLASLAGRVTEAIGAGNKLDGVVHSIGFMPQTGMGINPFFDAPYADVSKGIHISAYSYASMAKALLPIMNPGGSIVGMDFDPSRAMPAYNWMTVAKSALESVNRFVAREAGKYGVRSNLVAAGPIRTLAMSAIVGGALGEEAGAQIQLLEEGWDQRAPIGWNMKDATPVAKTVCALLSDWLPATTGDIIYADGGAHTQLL
The data set can be described thus: Binding affinity to recombinant Mycobacterium tuberculosis InhA assessed as change in enthalpy at 2 mM in presence of NADH by Spectrofluorophotometry.

For data set [3], the target named is T1, Enoyl-[acyl-carrier-protein] reductase [NADH] (Mycobacterium tuberculosis). Briefly: Binding affinity to recombinant Mycobacterium tuberculosis InhA assessed as change in entropy at 2 mM in presence of NADH by Spectrofluorophotometry.
Data set [4] shares this target. Briefly: Binding affinity to recombinant Mycobacterium tuberculosis InhA assessed as gibbs free energy change at 2 mM in presence of NADH by Spectrofluorophotometry.
The subject of data set [5] is Mycobacterium tuberculosis. The data set can be described thus: Antibacterial activity against MDR Mycobacterium tuberculosis clinical isolate PE-003 measured after 7 days by resazurin dye based assay. Format: functional. The following applies: PE-003, 168 h, time 7 day.
The target of data set [6] is T2, Enoyl-[acyl-carrier-protein] reductase [NADH] (Mycobacterium tuberculosis, UniProt P9WGR1).
T2 sequence (P9WGR1 whole entry): T1 sequence (whole entry)
Briefly: Inhibition of Mycobacterium tuberculosis InhA-catalysed chemical reaction in presence of NADH measured for 1 min by UV/Visible spectrophotometry. The gist of the method:
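Recombinant MtInhA reaction at 25 °C in 100 mM Pipes pH 7.0, started by adding 2.2 μM enzyme and followed for 1 min. Substrate is DD-CoA, made from 2-trans-dodecenoic acid and CoA.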

The target of data set [7] is T1, Enoyl-[acyl-carrier-protein] reductase [NADH] (Mycobacterium tuberculosis). The data set can be described thus: Time dependent inhibition of Mycobacterium tuberculosis InhA.
For data set [8], the target named is T2, Enoyl-[acyl-carrier-protein] reductase [NADH]. Briefly: Noncompetitive inhibition of Mycobacterium tuberculosis InhA using DD-CoA as substrate assessed as inhibition constant for enzyme-substrate-inhibitor ternary complex in presence of varying concentrations of NADH by double reciprocal plot analysis.
Data set [9] has the same target. The data set can be described thus: Noncompetitive inhibition of Mycobacterium tuberculosis InhA using DD-CoA as substrate assessed as inhibition constant for enzyme-inhibitor binary complex in presence of varying concentrations of NADH by double reciprocal plot analysis.
Data set [10] has the same target. The data set can be described thus: Competitive inhibition of Mycobacterium tuberculosis InhA using varying concentrations of DD-CoA as substrate assessed as inhibition constant for enzyme-inhibitor binary complex in presence of NADH by Lineweaver-Burk plot analysis. The gist of the method:
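Steady-state kinetics with recombinant MtInhA in 100 mM Pipes pH 7.0 at 25 °C. NADH fixed at 60 μM, DD-CoA varied 15–135 μM, inhibitor at fixed-varied levels of 0.2–4 μM. Kis is fitted to the competitive inhibition equation.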

The nature of data set [11]: Cytotoxicity against human HepG2 cells assessed as reduction in cell viability incubated for 72 hrs by MTT assay. Type of data set: toxicity, cell-based. The gist of the method: (§1)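 Cells grown in DMEM with 10% FBS. HepG2 seeded at 4 × 10³ and Vero at 2 × 10³ cells/well, 24 h before dosing. Compounds at 1, 5 and 20 μM in 1% DMSO for 72 h at 37 °C, 5% CO2. MTT readout: 5 mg/mL reagent for 4 h, absorbance at 595 nm. Neutral red readout: 25 μg/mL dye for 3 h, then acid-ethanol desorb. Viability is expressed relative to 1% DMSO controls.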

A short description of data set [12]: Cytotoxicity against human HepG2 cells assessed as reduction in cell viability incubated for 72 hrs by neutral red uptake assay. Type of data set: toxicity, cell-based. The procedure, abridged:
as §1

A short description of data set [13]: Cytotoxicity against African green monkey Vero cells assessed as reduction in cell viability incubated for 72 hrs by MTT assay. Type of data set: toxicity, cell-based. As to conditions: chlorocebus sabaeus. The procedure, abridged: as §1
Data set [14] is described as follows: Cytotoxicity against African green monkey Vero cells assessed as reduction in cell viability incubated for 72 hrs by neutral red uptake assay. Format: toxicity, cell-based. As to conditions: chlorocebus sabaeus. The gist of the method:
as §1

A short description of data set [15]: Selectivity index, ratio of CC50 for human HepG2 cells by MTT assay to MIC for pan-sensitive Mycobacterium tuberculosis H37Rv ATCC 27294. Type of data set: toxicity. The following applies: read-out: Selectivity Index.
Data set [16] in a line: Selectivity index, ratio of CC50 for human HepG2 cells by neutral red uptake assay to MIC for pan-sensitive Mycobacterium tuberculosis H37Rv ATCC 27294. Type of data set: toxicity. As to conditions: read-out: Selectivity Index.
Data set [17] in a line: Selectivity index, ratio of CC50 for African green monkey Vero cells by MTT assay to MIC for pan-sensitive Mycobacterium tuberculosis H37Rv ATCC 27294. As to conditions: read-out: Selectivity Index. Type of data set: toxicity, cell-based.
A short description of data set [18]: Selectivity index, ratio of CC50 for African green monkey Vero cells by neutral red uptake assay to MIC for pan-sensitive Mycobacterium tuberculosis H37Rv ATCC 27294. Format: toxicity, cell-based. As to conditions: read-out: Selectivity Index.
In the next data set the test system is Staphylococcus aureus. Briefly: Antibacterial activity against Staphylococcus aureus ATCC 25923 assessed as inhibition of bacterial growth at 20 uM by broth microdilution method. Format: functional, organism-based. The procedure, abridged: (§2)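 Broth microdilution in triplicate against a small bacterial panel, with compounds tested at 20 μM for growth inhibition.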

Another data set deals with Escherichia coli. Briefly: Antibacterial activity against Escherichia coli ATCC 25922 assessed as inhibition of bacterial growth at 20 uM by broth microdilution method. Format: functional, organism-based. The procedure, abridged: as §2
The next data set relates to Acinetobacter baumannii. The data set can be described thus: Antibacterial activity against multidrug-resistant Acinetobacter baumannii clinical isolates assessed as inhibition of bacterial growth at 20 uM by broth microdilution method. Format: functional, organism-based. The procedure, abridged:
as §2

Another data set concerns Klebsiella pneumoniae. Briefly: Antibacterial activity against multidrug-resistant Klebsiella pneumoniae clinical isolates assessed as inhibition of bacterial growth at 20 uM by broth microdilution method. Type of data set: functional, organism-based. The procedure, abridged: as §2
A short description of data set [19]: Chemical stability in 0.1 M HCl solution at pH 1.2 assessed as parent compound remaining at 1 to 10 uM measured after 24 hrs by HPLC-EM/MS analysis. Format: physicochemical. The following applies: dose 1-10 µM, read-out: Stability. The gist of the method:
(§3)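 Compounds at 1–10 μM incubated 24 h at 37 °C in three media: pH 1.2 (0.1 M HCl), pH 7.4 (PBS) and pH 9.1 (0.1 M NH4HCO3). Remaining parent compound quantified afterward.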

The nature of data set [20]: Chemical stability in PBS at pH 7.4 assessed as parent compound remaining at 1 to 10 uM measured after 24 hrs by HPLC-EM/MS analysis. Type of data set: physicochemical. The following applies: dose 1-10 µM, read-out: Stability. The procedure, abridged:
as §3

Data set [21] can be described thus: Chemical stability in 0.1 M NH4HCO3 solution at pH 9.1 assessed as parent compound remaining at 1 to 10 uM measured after 24 hrs by HPLC-EM/MS analysis. Format: physicochemical. As to conditions: dose 1-10 µM, read-out: Stability. The procedure, abridged: as §3
The nature of data set [22]: Solubility of compound in 0.1 M HCl solution at pH 1.2 at 1 mg incubated for 4 hrs under shaking conditions by liquid chromotography. Format: physicochemical. The procedure, abridged:
(§4)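 1 mg of compound was added to 1 mL of PBS pH 7.4 or 0.1 M HCl, in triplicate. Suspensions were vortexed 1 min, shaken 4 h at 25 °C, then centrifuged 13000 rpm for 15 min at 25 °C. Supernatant was quantified by reverse-phase UHPLC (UV 260–280 nm) against a single-point calibration of compound in DMSO.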

A short description of data set [23]: Solubility of compound in PBS at pH 7.4 at 1 mg incubated for 4 hrs under shaking conditions by liquid chromotography. Format: physicochemical. The gist of the method: as §4
Data set [24] can be described thus: Permeability of compound at 10 uM measured after 5 hrs by PAMPA assay. Format: ADME. As to conditions: read-out: permeability. The gist of the method: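 PAMPA: compounds at 10 μM in 2% DMSO added to a pH 7.4 donor phase, 5 h at room temperature. Receptor-side concentration (pH 7.4) measured to derive permeation rate. Alprenolol is the analytical control.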

The nature of data set [25]: Metabolic stability in rat liver microsomes assessed as intrinsic clearance at 2 uM measured upto 30 mins by HPLC/MS/MS analysis. Format: ADME, Microsome. As to conditions: read-out: CLH. The procedure, abridged:
(§5)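 Compounds at 2 μM incubated at 37 °C with 1 mg/mL rat liver microsomes containing NADPH. Parent compound consumption followed over time.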

Data set [26] can be described thus: Metabolic stability in rat liver microsomes assessed as half life at 2 uM measured upto 30 mins by HPLC/MS/MS analysis. Type of data set: ADME, Microsome. The gist of the method:
as §5

The nature of data set [27]: Chemical stability in PBS at pH 7.4 assessed as reduction in parent compound at 1 to 10 uM measured after 24 hrs by HPLC-EM/MS analysis. Type of data set: physicochemical. As to conditions: dose 1-10 µM, read-out: Drug degradation. The procedure, abridged:
as §3

The target of data set [28] is T2, Enoyl-[acyl-carrier-protein] reductase [NADH]. Briefly: Binding affinity to Mycobacterium tuberculosis InhA assessed as dissociation constant at 250 uM at 25 degreeC in presence of NADH by fluorescence spectroscopy. The gist of the method:
(§6)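 Titration of pre-formed MtInhA:NADH complex (2 mL of 3 μM enzyme with 20 μM NADH), adding microliter aliquots of 250 μM ligand stock with dilution kept ≤1%. Intrinsic fluorescence read at 295 nm excitation, 310–500 nm emission. Temperatures 15, 20, 25 and 30 °C. KD is fitted to a hyperbolic isotherm. ΔH°, ΔS° and ΔG° come from van't Hoff analysis of KD across temperatures.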

Data set [29] concerns the target T1, Enoyl-[acyl-carrier-protein] reductase [NADH] (Mycobacterium tuberculosis). The data set can be described thus: Binding affinity to Mycobacterium tuberculosis InhA assessed as change in enthalpy at 250 uM in presence of NADH by fluorescence spectroscopy.
Data set [30] shares this target. The data set can be described thus: Binding affinity to Mycobacterium tuberculosis InhA assessed as change in entropy at 250 uM in presence of NADH by fluorescence spectroscopy.
The target is the same in data set [31]. Briefly: Binding affinity to Mycobacterium tuberculosis InhA assessed as gibbs free energy change at 250 uM in presence of NADH by fluorescence spectroscopy. The procedure, abridged:
as §6

Consider `CCOC(=O)c1ccc2nc(C)cc(Nc3ccc(N4CCCCC4)cc3)c2c1`, for which the minimum inhibitory concentration (MIC) is 12.8 µM (≈ 4.99 µg/mL) in data set [1]; 2.5 µg/mL and 6.4 µM in data set [5]. For the same compound, in data set [2], the deltaH was -23.3 kcal/mol. Further, the deltaS in data set [3] was -54.5 cal/mol/K. In addition, in data set [4], the deltaG was -7.1 kcal/mol.
Take `CSc1ccc2nc(C)cc(Nc3ccc(N4CCCCC4)cc3)c2c1`: the 50% inhibitory concentration (IC50) in data set [6] is 1000 nM. The minimum inhibitory concentration (MIC) in data set [1] stood at 0.4 µM (≈ 0.145 µg/mL). Moreover, the TDI result in [7] was “inactive”. In addition, the Ki in data set [8] turned out to be 410 nM; in data set [9] it was 430 nM; in [10] it was 620 nM. The 50% cytotoxic concentration (CC50) at 72 h in data set [11] is 5.9 µM; in data set [12] it was 12.2 µM; in data set [13] it was 11.1 µM; in [14], 8.5 µM. The selectivity ratio in [15] came out at 14.7; in data set [16], 30.5; in data set [17] it was 27.7; in data set [18] it was 21.2. Moreover, the result with Staphylococcus aureus, in the data set with Escherichia coli, in the data set on Acinetobacter baumannii and in the data set with Klebsiella pneumoniae was inactive. In addition, the values for the remaining at 24 h, up to 10 µM in data set [19], in data set [20] and in [21] were 100%, 68% and 100%, respectively. Moreover, the solubility (thermodynamic) at 4 h in data set [22] was more than 2700 µM; in data set [23], 38 µM (≈ 13.8 µg/mL). For the same compound, the Papp at 5 h, 10 µM in [24] amounted to 0.03 ×10⁻⁶ cm/s. In addition, the CLint scaled at 2 µM in [25] worked out at 60 mL/min/kg. In addition, the half-life at 2 µM in [26] was 5.9 min. Moreover, in data set [27], the degraded at 24 h, up to 10 µM was more than 30%. Besides, in [28], the Kd was found to be 870 nM. For the same compound, the deltaH in data set [29] is -25.8 kcal/mol. The deltaS in data set [30] was -55.7 cal/mol/K. Also, in data set [31], the deltaG is -8.3 kcal/mol.
